# Active and inactive are the calls of the source. No cut-off for these calls is given here.
# What was measured:
# [1] = Susceptibility of compound to hydrolysis at 37 degrees C for RPMI-10% human serum; format: ADME; settings: RPMI with 10% human serum
# Method in brief: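 Prodrug (100 μM final, from 1 mM stock in 10% aqueous DMSO) is held in RPMI with 10% human serum at 37 °C and sampled from 0 to 77.5 h. Samples are mixed with EtOH plus internal reference, centrifuged, and the supernatant is analysed by HPLC. Half-life of ester disappearance is the mean of two determinations.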
# Mus musculus [2] = experiment: Percentage excess MST, when used as the chlorohydrate in mice infected with Plasmodium berghei (i.p., 40 mg/kg); format: functional; settings: route intraperitoneal
# Method in brief: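 Female Swiss CD-1 mice (four weeks, 20–25 g), three per group, were infected ip with about 10^7 P. berghei ANKA parasitized erythrocytes. Dosing was 40 mg/kg in 100% DMSO, given orally at infection, then ip over the following 4 days. Parasitemia was counted daily. Activity was scored as percentage excess mean survival time over DMSO-treated infected controls.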
# Plasmodium falciparum [3] = experiment: Effective dose against chloroquine-resistant Plasmodium falciparum FcB1R; format: functional
# Method in brief: (§1)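 Asynchronous cultures in human erythrocytes (0.5% parasitemia, 1% hematocrit) received serially diluted drug, DMSO ≤0.1%. After 24 h at 37 °C, 0.5 μCi [3H]hypoxanthine was added and incubation continued another 24 h. Growth inhibition was taken versus drug-free control, ED50 read from the concentration–response curve, and reported as mean of ≥3 independent experiments.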
# [4] = Susceptibility of compound to hydrolysis at 37 degrees C at pH 5.0 acetate medium; format: ADME
# Method in brief: (§2)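 Prodrug (100 μM final, from 1 mM stock in 10% aqueous DMSO) is incubated at 37 °C in pH 7.4 phosphate buffer (150 mM NaCl, 4 mM NaH₂PO₄, 25 mM NaHCO₃) or pH 5.0 acetate (150 mM NaCl, 10 mM NaOAc). Half-life of ester disappearance is found by HPLC as the mean of two determinations.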
# Plasmodium berghei = experiment: Parasitaemia (%) on day 4 in Plasmodium berghei infected mice (Mus musculus) at 40 mg/kg intraperitoneal dose; format: functional
# Method in brief: (§3)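 Female Swiss CD-1 mice (four-week-old, 20–25 g, three per group) are infected ip with about 10⁷ P. berghei ANKA 65 parasitized erythrocytes from a donor. On the day of infection they receive 40 mg/kg orally in 100% DMSO, then daily ip for 4 days. Parasitemia is counted daily. Controls get DMSO only.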
# [5] = Susceptibility of compound to hydrolysis at 37 degrees C at pH 7.4 phosphate buffer; format: ADME; method in brief: as §2
# [6] = molecular target: T1, Glutathione reductase, mitochondrial (Homo sapiens) (UniProt P00390); experiment: In vitro inhibition of human Glutathione Reductase; Not active
# T1 sequence (whole entry): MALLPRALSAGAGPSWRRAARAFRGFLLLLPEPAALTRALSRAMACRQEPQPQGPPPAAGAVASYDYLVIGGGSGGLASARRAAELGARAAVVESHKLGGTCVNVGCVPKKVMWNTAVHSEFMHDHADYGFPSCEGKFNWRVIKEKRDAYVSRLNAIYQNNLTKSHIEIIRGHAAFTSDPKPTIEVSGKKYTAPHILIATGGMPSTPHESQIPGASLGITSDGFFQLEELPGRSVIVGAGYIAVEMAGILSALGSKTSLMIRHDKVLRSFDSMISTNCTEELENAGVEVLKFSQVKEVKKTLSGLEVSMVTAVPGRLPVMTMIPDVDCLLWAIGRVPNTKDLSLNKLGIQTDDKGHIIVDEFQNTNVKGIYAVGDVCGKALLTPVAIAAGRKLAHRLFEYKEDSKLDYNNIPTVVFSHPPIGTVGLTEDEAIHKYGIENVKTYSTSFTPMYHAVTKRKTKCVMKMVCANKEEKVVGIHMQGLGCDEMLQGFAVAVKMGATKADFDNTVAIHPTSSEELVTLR
# Method in brief: (§4)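 Recombinant purified GR (about 5 mU/ml) with 100 μM NADPH in 47 mM potassium phosphate, 200 mM KCl, 1 mM EDTA, pH 6.9, at 25 °C. Enzyme, NADPH and inhibitor are premixed and the reaction is started with 100 μM GSSG. NADPH loss is read at 340 nm. IC50 is taken from increasing inhibitor concentrations in 1% final DMSO, run in duplicate.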
# [7] = molecular target: Glutathione reductase (Plasmodium falciparum 3D7) (UniProt O15770); experiment: In vitro inhibition of Plasmodium falciparum Glutathione Reductase; Not active; settings: Plasmodium falciparum FcB1; method in brief: as §4
# Plasmodium falciparum [8] = experiment: Effect on nucleic acid of chloroquine-resistant Plasmodium falciparum K1 culture after 24 hrs at 150 nM; format: functional
# Method in brief: (§5)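 Synchronized K1 ring cultures were treated 24 h, then saponin-isolated and freeze-thawed. Extract was diluted in 150 mM KH2PO4, pH 8.0, and nucleic acid and protein were estimated from absorbance at 260 and 280 nm. Protein was also measured by dye-binding assay with BSA standard.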
# Plasmodium falciparum [9] = experiment: Effect on glutathione content of chloroquine-resistant Plasmodium falciparum K1 culture after 24 hrs at 500 nM; format: functional
# Method in brief: (§6)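 Sorbitol-synchronized K1 rings (5% hematocrit, 3.7% parasitemia) exposed 24 h, then saponin-lysed and freeze-thawed. Extract (40 μL) was deproteinized with 2 volumes of 5% sulfosalicylic acid. Total glutathione was measured by GR-coupled DTNB-GSH recycling against a GSH standard curve. Expressed as nmol/mg protein.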
# Plasmodium falciparum [10] = experiment: Effect on protein of chloroquine-resistant Plasmodium falciparum K1 culture after 24 hrs at 30 nM; format: functional; method in brief: as §5
# Plasmodium falciparum [11] = experiment: Effect on nucleic acid of chloroquine-resistant Plasmodium falciparum K1 culture after 24 hrs at 30 nM; format: functional; method in brief: as §5
# Mus musculus [12] = experiment: Percentage of parasitaemia on day 18 in mice infected with Plasmodium berghei (ip, 40 mg/kg); format: functional; method in brief: as §3
# Plasmodium falciparum [13] = experiment: In vitro efficacy for chloroquine-sensitive Plasmodium falciparum F32; settings: read-out: ED50 (the source's name)
# Plasmodium falciparum [14] = experiment: In vitro efficacy for chloroquine-resistant Plasmodium falciparum W2; format: functional; settings: read-out: ED50 (the source's name); method in brief: as §1
# Plasmodium falciparum [15] = experiment: Effect on glutathione reductase activity of chloroquine-resistant Plasmodium falciparum K1 culture after 24 hrs at 500 nM; format: functional
# Method in brief: (§7)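 After 24 h exposure of synchronized K1 ring cultures, parasites were saponin-isolated and freeze-thaw extracts prepared. GR activity was assayed at 25 °C with 100 μM NADPH and 100 μM GSSG in 47 mM potassium phosphate, 200 mM KCl, 1 mM EDTA, pH 6.9, following NADPH consumption at 340 nm.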
# Plasmodium falciparum [16] = experiment: Effect on protein of chloroquine-resistant Plasmodium falciparum K1 culture after 24 hrs at 500 nM; format: functional; method in brief: as §5
# Plasmodium falciparum [17] = experiment: Effect on protein of chloroquine-resistant Plasmodium falciparum K1 culture after 24 hrs at 150 nM; format: functional; method in brief: as §5
# Plasmodium falciparum [18] = experiment: Effect on nucleic acid of chloroquine-resistant Plasmodium falciparum K1 culture after 24 hrs at 500 nM; format: functional; method in brief: as §5
# [19] = molecular target: Glutathione reductase (Plasmodium falciparum K1) (UniProt Q94655); experiment: Effect on glutathione reductase activity of chloroquine-resistant Plasmodium falciparum K1 in culture after 24 hrs treatment at 30 nM conc; format: functional; method in brief: as §7
# [20] = molecular target: Glutathione reductase (Plasmodium falciparum K1) (UniProt Q94655); experiment: Effect on glutathione reductase activity of chloroquine-resistant Plasmodium falciparum K1 in culture after 24 hrs treatment at 150 nM conc; format: functional; method in brief: as §7
# [21] = molecular target: T2, Glutathione S-transferase (Plasmodium falciparum) (UniProt Q8ILQ7); experiment: Effect on glutathione S-transferase (GST) activity of chloroquine-resistant Plasmodium falciparum K1 in culture after 24 hrs treatment at 30 nM conc; format: functional
# T2 sequence (whole entry): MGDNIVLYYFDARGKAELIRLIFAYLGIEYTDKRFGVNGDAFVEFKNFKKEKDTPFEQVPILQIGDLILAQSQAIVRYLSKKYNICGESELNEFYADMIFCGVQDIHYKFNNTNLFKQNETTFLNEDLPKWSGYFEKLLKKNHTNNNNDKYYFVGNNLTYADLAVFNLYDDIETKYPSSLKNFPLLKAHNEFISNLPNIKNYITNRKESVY
# Method in brief: (§8)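 K1 ring-stage cultures (sorbitol-synchronized, 5% hematocrit, 3.7% parasitemia) treated 24 h. Parasites were released with 0.02% saponin (10 min, 37 °C), freeze-thawed three times and the supernatant assayed. GST activity was read spectrophotometrically at 340 nm with 0.5 mM CDNB and 1 mM GSH in 100 mM potassium phosphate, 1 mM EDTA, pH 6.5. Reported as mU/mg protein.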
# Plasmodium falciparum [22] = experiment: In vitro efficacy for chloroquine-sensitive Plasmodium falciparum Thai strain; settings: read-out: ED50 (the source's name)
# Plasmodium falciparum [23] = experiment: Effect on glutathione content of chloroquine-resistant Plasmodium falciparum K1 culture after 24 hrs at 150 nM; format: functional; method in brief: as §6
# Plasmodium falciparum [24] = experiment: In vitro efficacy for chloroquine-resistant Plasmodium falciparum FcB1; format: functional; settings: read-out: ED50 (the source's name); method in brief: as §1
# Plasmodium falciparum [25] = experiment: Effect on glutathione content of chloroquine-resistant Plasmodium falciparum K1 culture after 24 hrs at 30 nM; format: functional; method in brief: as §6
# Plasmodium falciparum [26] = experiment: In vitro efficacy for chloroquine-sensitive Plasmodium falciparum D6; settings: read-out: ED50 (the source's name)
# [27] = molecular target: T2, Glutathione S-transferase (Plasmodium falciparum); experiment: Effect on glutathione S-transferase (GST) activity of chloroquine-resistant Plasmodium falciparum K1 in culture after 24 hrs treatment at 150 nM conc; format: functional; method in brief: as §8
# [28] = molecular target: T2, Glutathione S-transferase (Plasmodium falciparum); experiment: Effect on glutathione S-transferase (GST) activity of chloroquine-resistant Plasmodium falciparum K1 in culture after 24 hrs treatment at 500 nM conc; format: functional; method in brief: as §8
# Mus musculus [29] = experiment: Percentage of parasitaemia on day 11 in mice infected with Plasmodium berghei (ip, 40 mg/kg); format: functional; method in brief: as §3
# Plasmodium falciparum [30] = experiment: In vitro efficacy for chloroquine-resistant Plasmodium falciparum K1; format: functional; settings: read-out: ED50 (the source's name); method in brief: as §1
# Mus musculus [31] = experiment: Percentage of parasitaemia on day 4 in mice infected with Plasmodium berghei (ip, 40 mg/kg); format: functional; method in brief: as §3
# [32] = read-out: ED50 (the source's name)
# Chain of Glutathione reductase (Plasmodium falciparum K1) (Q94655 whole entry): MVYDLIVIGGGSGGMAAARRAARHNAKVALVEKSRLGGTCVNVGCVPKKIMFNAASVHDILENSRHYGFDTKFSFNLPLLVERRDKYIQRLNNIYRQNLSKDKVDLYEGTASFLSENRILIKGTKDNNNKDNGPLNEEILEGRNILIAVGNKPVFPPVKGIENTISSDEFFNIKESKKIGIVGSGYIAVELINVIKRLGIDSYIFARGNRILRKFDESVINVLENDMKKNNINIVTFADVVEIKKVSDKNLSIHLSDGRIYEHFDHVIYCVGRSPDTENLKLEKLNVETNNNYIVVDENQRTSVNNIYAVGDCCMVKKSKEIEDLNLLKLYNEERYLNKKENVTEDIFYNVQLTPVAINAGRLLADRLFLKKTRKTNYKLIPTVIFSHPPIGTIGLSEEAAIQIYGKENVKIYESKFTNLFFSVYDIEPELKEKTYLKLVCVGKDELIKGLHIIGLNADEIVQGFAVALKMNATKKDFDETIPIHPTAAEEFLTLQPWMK
# Chain of Glutathione reductase (Plasmodium falciparum 3D7) (O15770 whole entry): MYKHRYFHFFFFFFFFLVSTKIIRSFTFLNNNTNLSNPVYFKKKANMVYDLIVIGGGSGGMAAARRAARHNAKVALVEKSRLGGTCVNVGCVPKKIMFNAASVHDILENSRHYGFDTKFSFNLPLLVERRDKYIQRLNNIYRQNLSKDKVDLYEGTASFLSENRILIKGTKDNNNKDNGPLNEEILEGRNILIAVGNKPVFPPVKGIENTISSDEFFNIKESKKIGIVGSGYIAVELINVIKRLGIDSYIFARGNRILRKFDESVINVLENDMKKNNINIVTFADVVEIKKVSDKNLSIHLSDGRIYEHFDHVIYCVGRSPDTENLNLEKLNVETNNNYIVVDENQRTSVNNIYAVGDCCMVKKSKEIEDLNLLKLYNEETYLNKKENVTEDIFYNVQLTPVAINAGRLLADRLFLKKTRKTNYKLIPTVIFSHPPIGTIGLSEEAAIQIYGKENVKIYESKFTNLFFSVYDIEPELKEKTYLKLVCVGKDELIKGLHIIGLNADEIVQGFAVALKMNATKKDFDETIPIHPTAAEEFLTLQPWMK
structure (smiles),measurement,setting,value
CC1=C(CCCCC(=O)OCc2cc(NC(=O)CN3CCCCC3)cc(Nc3ccnc4cc(Cl)ccc34)c2)C(=O)c2c(O)cccc2C1=O,half-life,[1],> 80 h
same,Excess MST,Mus musculus [2],39%
same,EC50,Plasmodium falciparum [3]; read-out: ED50,28.7 nM
same,half-life,[4],> 80 h
same,Parasitaemia,Plasmodium berghei,9%
same,half-life,[5],> 80 h
CCN(CCCC(C)Nc1ccnc2cc(Cl)ccc12)CCOC(=O)CCCCCC1=C(C)C(=O)c2ccccc2C1=O (stereo not given),half-life,[1],> 80 h
same,EC50,Plasmodium falciparum [3]; [32],107 nM
same,half-life,[4],> 80 h
same,half-life,[5],> 80 h
COC(=O)CCCCCC1=C(C)C(=O)c2ccccc2C1=O,half-life,[1],> 3 h
same,EC50,Plasmodium falciparum [3]; [32],10800 nM
same,half-life,[4],0.5 h
same,NA,[6],inactive
same,NA,[7],inactive
same,half-life,[5],1 h
CC1=C(CCCCCC(=O)OCc2cc(NC(=O)CN3CCCCC3)cc(Nc3ccnc4cc(Cl)ccc34)c2)C(=O)c2ccccc2C1=O,Nucleic acids,Plasmodium falciparum [8],79 ng/mg
same,Glutathione,Plasmodium falciparum [9],<1 nM/mg
same,Protein,Plasmodium falciparum [10],1.1 mg/mL
same,Nucleic acids,Plasmodium falciparum [11],89 ng/mg
same,Parasitaemia,Mus musculus [12],48%
same,EC50,Plasmodium falciparum [13],25.8 nM
same,EC50,Plasmodium falciparum [14],26.4 nM
same,GR activity,Plasmodium falciparum [15],6 mU mg-1
same,half-life,[1],> 80 h
same,Protein,Plasmodium falciparum [16],0.4 mg/mL
same,Excess MST,Mus musculus [2],178%
same,Protein,Plasmodium falciparum [17],0.6 mg/mL
same,EC50,Plasmodium falciparum [3]; read-out: ED50,23.1 nM
same,Nucleic acids,Plasmodium falciparum [18],81 ng/mg
same,GR activity,[19],30 mU mg-1
same,half-life,[4],> 80 h
same,GR activity,[20],8 mU mg-1
same,GST activity,[21],3.7 mU mg-1
same,EC50,Plasmodium falciparum [22],36.5 nM
same,Glutathione,Plasmodium falciparum [23],<1 nM/mg
same,EC50,Plasmodium falciparum [24],23.1 nM
same,Glutathione,Plasmodium falciparum [25],14.8 nM/mg
same,EC50,Plasmodium falciparum [26],27.7 nM
same,GST activity,[27],4.3 mU mg-1
same,GST activity,[28],9.5 mU mg-1
same,half-life,[5],> 80 h
same,Parasitaemia,Mus musculus [29],9%
same,EC50,Plasmodium falciparum [30],29.3 nM
same,Parasitaemia,Mus musculus [31],<0.1%

# Reference: ChEMBL document CHEMBL1134294, “A prodrug form of a Plasmodium falciparum glutathione reductase inhibitor conjugated with a 4-anilinoquinoline” (J Med Chem, 2001)
